Measured values published in ChEMBL document CHEMBL4602651, “Development of selective mono or dual PROTAC degrader probe of CDK isoforms” (Eur J Med Chem, 2020).
Blank lines part the entries; values can stand above or below the compound they belong to. The source made the active and inactive calls. The calls are words filed in the database; no cut-off is given here.

Tests used:
[1] = tested on: PC-3; assay: Antiproliferative activity against AR-negative human PC3 cells assessed as reduction in cell viability after 5 days by CCK8 assay; assay type: functional, cell-based; conditions: PC-3, 120 h
Procedure, shortened: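 Cells seeded at 3 × 10^3 per well for 24 h, then dosed in 10-point, 3-fold serial dilution from 10 µM. CCK-8 added after 5 days, 4 h at 37 °C, absorbance at 450 nm. IC50 averaged from three separate determinations (at least two independent runs, duplicate wells). PC-3 grown in DMEM/F12 (1:1), LO2 in RPMI 1640, both with 10% FBS.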

[2] = biological target: T1, Protein cereblon/Cyclin-dependent kinase 2/Cyclin-dependent kinase 9 (Homo sapiens, UniProt P24941+P50750+Q96SW2); assay: Protac activity at CRBN/CDK2/CDK9 in AR-negative human PC3 cells assessed as CDK9 degradation at 10^-1 to 10^3 nM after 12 hrs by Western blot analysis; assay type: cell-based; conditions: PC-3
[3] = biological target: T1, Protein cereblon/Cyclin-dependent kinase 2/Cyclin-dependent kinase 9; assay: Protac activity at CRBN/CDK2/CDK9 in AR-negative human PC3 cells assessed as CDK2 degradation at 10^-1 to 10^3 nM after 12 hrs by Western blot analysis; assay type: cell-based; conditions: PC-3
[4] = biological target: T1, Protein cereblon/Cyclin-dependent kinase 2/Cyclin-dependent kinase 9; assay: Protac activity at CRBN/CDK2/CDK9 in AR-negative human PC3 cells assessed as induction of CDK2 protein degradation after 24 hrs by Western blot analysis; assay type: cell-based; conditions: PC-3
Procedure, shortened: (§1)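 PC-3 cells exposed to a degrader concentration series, then immunoblotted for CDK2 and CDK9 versus β-tubulin. The figure legend gives 24 h exposure. DC50 taken as mean of 2 determinations from densitometry.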

[5] = biological target: T1, Protein cereblon/Cyclin-dependent kinase 2/Cyclin-dependent kinase 9; assay: Protac activity at CRBN/CDK2/CDK9 in AR-negative human PC3 cells assessed as induction of CDK9 protein degradation after 24 hrs by Western blot analysis; assay type: cell-based; conditions: PC-3; procedure, shortened: as §1
[6] = biological target: T2, Protein cereblon/Cyclin-dependent kinase 2 (Homo sapiens) (UniProt P24941+Q96SW2); assay: Protac activity at CRBN/CDK2 in AR-negative human PC3 cells assessed as induction of CDK2 protein degradation at 30 uM after 12 hrs by Western blot analysis; assay type: cell-based; conditions: PC-3
Procedure, shortened: (§2)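 PC-3 cells (5 × 10^5 per well) treated 12 h at single concentrations (50 nM, 500 nM, 1, 5 or 30 µM). RIPA lysates (50 µg) run on 10% SDS-PAGE and immunoblotted for CDK2, CDK5, CDK9 with β-tubulin loading control, then detected by chemiluminescence. Band intensities quantified densitometrically.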

[7] = biological target: T2, Protein cereblon/Cyclin-dependent kinase 2 (Homo sapiens); assay: Protac activity at CRBN/CDK2 in AR-negative human PC3 cells assessed as induction of CDK2 protein degradation at 1 uM after 12 hrs by Western blot analysis; assay type: cell-based; conditions: PC-3; procedure, shortened: as §2
[8] = biological target: T2, Protein cereblon/Cyclin-dependent kinase 2 (Homo sapiens); assay: Protac activity at CRBN/CDK2 in AR-negative human PC3 cells assessed as induction of CDK2 protein degradation at 50 nM after 12 hrs by Western blot analysis; assay type: cell-based; conditions: PC-3; procedure, shortened: as §2
[9] = biological target: T3, Protein cereblon/Cyclin-dependent kinase 9 (Homo sapiens) (UniProt P50750+Q96SW2); assay: Protac activity at CRBN/CDK9 in AR-negative human PC3 cells assessed as induction of CDK9 protein degradation at 50 nM after 12 hrs by Western blot analysis; assay type: cell-based; conditions: PC-3
Procedure, shortened: (§3)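 PC-3 cells (DMEM/F12 1:1, 10% FBS, 1% pen/strep, 37 °C, 5% CO2) plated at 5 × 10^5 per well, exposed to compound for 12 h. RIPA lysates with protease inhibitors; 50 µg total protein run on 10% SDS-PAGE, transferred to PVDF, blocked in 5% milk/TBS-T. Probed with anti-CDK9 (1/1000), β-tubulin loading control, HRP secondary, chemiluminescence; bands scored as degradation detected or not.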

[10] = biological target: T3, Protein cereblon/Cyclin-dependent kinase 9 (Homo sapiens); assay: Protac activity at CRBN/CDK9 in AR-negative human PC3 cells assessed as induction of CDK9 protein degradation at 30 uM after 12 hrs by Western blot analysis; assay type: cell-based; conditions: PC-3; procedure, shortened: as §3
[11] = biological target: T1, Protein cereblon/Cyclin-dependent kinase 2/Cyclin-dependent kinase 9; assay: Protac activity at CRBN/CDK2/CDK9 in AR-negative human PC3 cells assessed as induction of CDK9 protein degradation at 5 uM after 12 hrs by Western blot analysis; assay type: cell-based; conditions: PC-3; procedure, shortened: as §2
[12] = biological target: Protein cereblon/Cyclin-dependent kinase 5 (Homo sapiens) (UniProt Q00535+Q96SW2); assay: Protac activity at CRBN/CDK5 in AR-negative human PC3 cells assessed as induction of CDK5 protein degradation at 1 uM after 12 hrs by Western blot analysis; assay type: cell-based; conditions: PC-3; procedure, shortened: as §2
[13] = biological target: T1, Protein cereblon/Cyclin-dependent kinase 2/Cyclin-dependent kinase 9; assay: Protac activity at CRBN/CDK2/CDK9 in AR-negative human PC3 cells assessed as induction of CDK9 protein degradation at 30 uM after 12 hrs by Western blot analysis; assay type: cell-based; conditions: PC-3; procedure, shortened: as §2
[14] = biological target: T1, Protein cereblon/Cyclin-dependent kinase 2/Cyclin-dependent kinase 9; assay: Protac activity at CRBN/CDK2/CDK9 in AR-negative human PC3 cells assessed as induction of CDK2 protein degradation at 5 uM after 12 hrs by Western blot analysis; assay type: cell-based; conditions: PC-3; procedure, shortened: as §2
[15] = biological target: T3, Protein cereblon/Cyclin-dependent kinase 9 (Homo sapiens); assay: Protac activity at CRBN/CDK9 in AR-negative human PC3 cells assessed as induction of CDK9 protein degradation at 1 uM after 12 hrs by Western blot analysis; assay type: cell-based; conditions: PC-3; procedure, shortened: as §3
[16] = biological target: T1, Protein cereblon/Cyclin-dependent kinase 2/Cyclin-dependent kinase 9; assay: Protac activity at CRBN/CDK2/CDK9 in AR-negative human PC3 cells assessed as induction of CDK9 protein degradation at 1 uM after 12 hrs by Western blot analysis; assay type: cell-based; conditions: PC-3; procedure, shortened: as §2
[17] = biological target: T1, Protein cereblon/Cyclin-dependent kinase 2/Cyclin-dependent kinase 9; assay: Protac activity at CRBN/CDK2/CDK9 in AR-negative human PC3 cells assessed as induction of CDK2 protein degradation at 1 uM after 12 hrs by Western blot analysis; assay type: cell-based; conditions: PC-3; procedure, shortened: as §2
[18] = biological target: T3, Protein cereblon/Cyclin-dependent kinase 9 (Homo sapiens); assay: Protac activity at CRBN/CDK9 in AR-negative human PC3 cells assessed as induction of CDK9 protein degradation at 5 uM after 12 hrs by Western blot analysis; assay type: cell-based; conditions: PC-3; procedure, shortened: as §3
[19] = biological target: T2, Protein cereblon/Cyclin-dependent kinase 2 (Homo sapiens); assay: Protac activity at CRBN/CDK2 in AR-negative human PC3 cells assessed as CDK2 degradation at 1 uM preincubated with pomalidomide for 2 hrs and measured after 8 hrs by Western blot analysis; assay type: cell-based; conditions: PC-3
Procedure, shortened: (§4)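 PC-3 cells pretreated 2 h with 10 µM DMSO, AT-7519, pomalidomide or MG-132, then degrader at 1 µM for 8 h. CDK2 immunoblotted against β-tubulin loading control, with 50 µg protein per lane on 10% SDS-PAGE and ECL detection.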

[20] = biological target: T2, Protein cereblon/Cyclin-dependent kinase 2 (Homo sapiens); assay: Protac activity at CRBN/CDK2 in AR-negative human PC3 cells assessed as CDK2 degradation at 1 uM preincubated with AT-7519 for 2 hrs and measured after 8 hrs by Western blot analysis; conditions: PC-3
[21] = biological target: T2, Protein cereblon/Cyclin-dependent kinase 2 (Homo sapiens); assay: Protac activity at CRBN/CDK2 in AR-negative human PC3 cells assessed as CDK2 degradation at 1 uM preincubated with proteasome inhibitor MG132 for 2 hrs and measured after 8 hrs by Western blot analysis; assay type: cell-based; conditions: PC-3; procedure, shortened: as §4

T3 sequence (P50750 whole entry, looked up): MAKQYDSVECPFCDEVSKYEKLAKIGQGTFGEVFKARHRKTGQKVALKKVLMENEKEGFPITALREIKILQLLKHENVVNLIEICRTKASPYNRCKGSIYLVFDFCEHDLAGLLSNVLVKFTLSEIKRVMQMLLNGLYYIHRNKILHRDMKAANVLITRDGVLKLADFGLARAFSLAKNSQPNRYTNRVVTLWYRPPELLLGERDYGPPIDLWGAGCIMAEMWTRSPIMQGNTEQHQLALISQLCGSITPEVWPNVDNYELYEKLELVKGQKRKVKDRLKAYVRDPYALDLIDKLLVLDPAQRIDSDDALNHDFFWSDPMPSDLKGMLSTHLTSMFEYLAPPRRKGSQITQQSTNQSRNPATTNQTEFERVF
T3 sequence (Q96SW2 whole entry, looked up): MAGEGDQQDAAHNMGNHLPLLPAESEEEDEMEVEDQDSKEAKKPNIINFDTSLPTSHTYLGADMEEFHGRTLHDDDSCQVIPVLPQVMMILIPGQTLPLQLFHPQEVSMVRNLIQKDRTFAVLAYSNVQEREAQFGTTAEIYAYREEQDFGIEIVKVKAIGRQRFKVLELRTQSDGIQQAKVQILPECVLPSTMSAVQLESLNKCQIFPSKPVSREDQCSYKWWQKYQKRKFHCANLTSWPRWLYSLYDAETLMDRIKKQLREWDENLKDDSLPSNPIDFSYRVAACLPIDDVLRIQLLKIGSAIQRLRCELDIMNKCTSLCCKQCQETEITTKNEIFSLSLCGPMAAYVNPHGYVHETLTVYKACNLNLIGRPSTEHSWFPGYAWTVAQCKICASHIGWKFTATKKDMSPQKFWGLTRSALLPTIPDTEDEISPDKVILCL
Sequence of Protein cereblon/Cyclin-dependent kinase 5 (Homo sapiens) (Q00535 whole entry, looked up): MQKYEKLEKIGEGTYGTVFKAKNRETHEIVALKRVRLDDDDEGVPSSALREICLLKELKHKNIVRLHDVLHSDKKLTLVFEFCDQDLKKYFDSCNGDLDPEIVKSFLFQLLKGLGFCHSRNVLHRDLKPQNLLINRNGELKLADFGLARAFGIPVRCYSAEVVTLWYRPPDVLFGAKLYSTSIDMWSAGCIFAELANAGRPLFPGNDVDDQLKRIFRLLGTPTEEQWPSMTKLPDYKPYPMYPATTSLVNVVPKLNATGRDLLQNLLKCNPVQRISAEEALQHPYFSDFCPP
Sequence of Protein cereblon/Cyclin-dependent kinase 5 (Homo sapiens) (Q96SW2 whole entry, looked up): as the sequence (Q96SW2 whole entry, looked up) above

IC50 [1]: 2.02 µM
SMILES: O=C(CCC(=O)N1CCC(NC(=O)c2n[nH]cc2NC(=O)c2c(Cl)cccc2Cl)CC1)NCCCOCCOCCOCCCNC(=O)COc1cccc2c1C(=O)N(C1CCC(=O)NC1=O)C2=O (stereo not drawn)

Activity [2]: Active | Activity [3]: Active
SMILES: O=C(CCC(=O)N1CCN(Cc2ccc(NC(=O)c3n[nH]cc3Nc3ncnc4[nH]ccc34)cc2)CC1)NCCNc1ccc2c(c1)C(=O)N(C1CCC(=O)NC1=O)C2=O (stereo not drawn)

IC50 [1]: 18.3 µM | Activity [4]: inactive | Activity [5]: inactive
SMILES: O=C(CCC(=O)N1CCN(Cc2ccc(NC(=O)c3n[nH]cc3Nc3ncnc4[nH]ccc34)cc2)CC1)NCCCOCCOCCOCCCNC(=O)COc1cccc2c1C(=O)N(C1CCC(=O)NC1=O)C2=O (stereo not drawn)

IC50 [1]: 14.6 µM
SMILES: O=C(CCC(=O)N1CCC(NC(=O)c2n[nH]cc2NC(=O)c2c(Cl)cccc2Cl)CC1)NCCCCCCNc1cccc2c1C(=O)N(C1CCC(=O)NC1=O)C2=O (stereo not drawn)

IC50 [1]: 23.3 µM
SMILES: O=C(CCC(=O)N1CCC(NC(=O)c2n[nH]cc2NC(=O)c2c(Cl)cccc2Cl)CC1)NCCCCNc1cccc2c1C(=O)N(C1CCC(=O)NC1=O)C2=O (stereo not drawn)

Activity [2]: Active | Activity [3]: Active
SMILES: O=C(CCC(=O)N1CCN(Cc2ccc(NC(=O)c3n[nH]cc3Nc3ncnc4[nH]ccc34)cc2)CC1)NCCNc1cccc2c1CN(C1CCC(=O)NC1=O)C2=O (stereo not drawn)

Activity [6]: inactive | IC50 [1]: 1.38 µM | Activity [7]: inactive | Activity [8]: Active | Activity [9]: Active | Activity [10]: Active
SMILES: O=C(CCC(=O)N1CCN(Cc2ccc(NC(=O)c3n[nH]cc3Nc3ncnc4[nH]ccc34)cc2)CC1)NCCCCNc1cccc2c1C(=O)N(C1CCC(=O)NC1=O)C2=O (stereo not drawn)

Activity [11]: Active | Activity [7]: Active | Activity [12]: inactive | Activity [13]: Active | Activity [14]: Active | Activity [15]: inactive
SMILES: O=C(COc1cccc2c1C(=O)N(C1CCC(=O)NC1=O)C2=O)NCCCCCC(=O)N1CCC(NC(=O)c2n[nH]cc2NC(=O)c2c(Cl)cccc2Cl)CC1 (stereo not drawn)

IC50 [1]: 5.95 µM
SMILES: O=C(CCC(=O)N1CCC(NC(=O)c2n[nH]cc2NC(=O)c2c(Cl)cccc2Cl)CC1)NCCNc1cccc2c1C(=O)N(C1CCC(=O)NC1=O)C2=O (stereo not drawn)

IC50 [1]: 0.54 µM | Activity [8]: Active | Activity [13]: Active | Activity [16]: Active | Activity [17]: Active | Activity [9]: Active
SMILES: O=C(COc1cccc2c1C(=O)N(C1CCC(=O)NC1=O)C2=O)NCCCCCC(=O)N1CCN(Cc2ccc(NC(=O)c3n[nH]cc3Nc3ncnc4[nH]ccc34)cc2)CC1 (stereo not drawn)

Activity [18]: Active | IC50 [1]: 0.84 µM | Activity [7]: Active | Activity [12]: inactive | Activity [19]: inactive | Activity [20]: inactive | Activity [21]: inactive | Activity [10]: Active | Activity [15]: inactive
SMILES: O=C(COc1cccc2c1C(=O)N(C1CCC(=O)NC1=O)C2=O)NCCOCCOCC(=O)N1CCC(NC(=O)c2n[nH]cc2NC(=O)c2c(Cl)cccc2Cl)CC1 (stereo not drawn)
